The subject of this assay is A-375. Kind of assay: Antitumor activity against human A375 cells xenografted in athymic nude mouse assessed as tumor growth inhibition at 60 mg/kg, ip once daily administered 7 days after inoculation for 22 days. On the set-up: scale not given: the % may be the effect or the level left. As to conditions: route intraperitoneal. The format is functional. The gist of the method: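 Male athymic nude mice, 4–5 weeks old, injected subcutaneously in the right flank with A375 cells (5 × 10^7/mL, 100 μL, 1:1 Matrigel). Grouped at about 150 mm3 (~day 7), n = 8. DTIC in saline given ip once daily. Caliper volume a×b²×0.5 measured twice weekly; % reduction 100×[(T–T0)/(C–C0)] at day 22. Body weight monitored.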

Consider `CCCCCCCCCCCCCCCCNC(=O)[C@@H]1CSC(c2ccc(NC(C)=O)cc2)N1` (mixture of isomers), for which the Activity amounted to 42%.

Values taken from ChEMBL document CHEMBL1159121, “Synthesis, in vitro structure-activity relationship, and in vivo studies of 2-arylthiazolidine-4-carboxylic acid amides as anticancer agents” (Bioorg Med Chem, 2010).
